In ChEMBL document CHEMBL3580617, “Discovery of Benzimidazole CYP11B2 Inhibitors with in Vivo Activity in Rhesus Monkeys” (ACS Med Chem Lett, 2015):
The source made the active and inactive calls. The rule behind the calls is not given here.

Experiments:
[1] = molecular target: T1, Cytochrome P450 11B2, mitochondrial (Homo sapiens, UniProt P19099); assay: Inhibition of human CYP11B2 expressed in V79 cells incubated for 1 hr before 11-deoxycorticosterone substrate addition by HTRF-based assay; type: cell-based
T1 sequence (P19099 whole entry): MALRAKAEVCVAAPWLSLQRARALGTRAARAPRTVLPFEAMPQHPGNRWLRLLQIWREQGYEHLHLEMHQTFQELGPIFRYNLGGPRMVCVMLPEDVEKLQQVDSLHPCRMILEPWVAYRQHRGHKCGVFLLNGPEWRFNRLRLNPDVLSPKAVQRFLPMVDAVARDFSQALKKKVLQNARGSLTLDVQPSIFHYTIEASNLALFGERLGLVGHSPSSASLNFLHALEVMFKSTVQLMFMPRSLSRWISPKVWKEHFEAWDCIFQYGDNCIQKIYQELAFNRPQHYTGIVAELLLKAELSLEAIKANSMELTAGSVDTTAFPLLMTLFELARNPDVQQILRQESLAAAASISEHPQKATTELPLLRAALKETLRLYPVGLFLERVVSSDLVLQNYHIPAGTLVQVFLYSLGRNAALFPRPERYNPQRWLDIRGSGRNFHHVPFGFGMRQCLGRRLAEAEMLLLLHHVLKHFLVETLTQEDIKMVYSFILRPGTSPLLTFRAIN
How it was run: (§1)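 Human CYP11B2 and CYP11B1 inhibition was tested in cell-based assays. Selectivity was taken as the hCYP11B1 IC50 divided by the hCYP11B2 IC50.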

[2] = molecular target: T2, Cytochrome P450 11B1, mitochondrial (Homo sapiens, UniProt P15538); assay: Inhibition of human CYP11B1 expressed in V79 cells incubated for 1 hr before 11-deoxycortisol substrate addition by HTRF-based assay; type: cell-based; how it was run: as §1
T2 sequence (P15538 whole entry): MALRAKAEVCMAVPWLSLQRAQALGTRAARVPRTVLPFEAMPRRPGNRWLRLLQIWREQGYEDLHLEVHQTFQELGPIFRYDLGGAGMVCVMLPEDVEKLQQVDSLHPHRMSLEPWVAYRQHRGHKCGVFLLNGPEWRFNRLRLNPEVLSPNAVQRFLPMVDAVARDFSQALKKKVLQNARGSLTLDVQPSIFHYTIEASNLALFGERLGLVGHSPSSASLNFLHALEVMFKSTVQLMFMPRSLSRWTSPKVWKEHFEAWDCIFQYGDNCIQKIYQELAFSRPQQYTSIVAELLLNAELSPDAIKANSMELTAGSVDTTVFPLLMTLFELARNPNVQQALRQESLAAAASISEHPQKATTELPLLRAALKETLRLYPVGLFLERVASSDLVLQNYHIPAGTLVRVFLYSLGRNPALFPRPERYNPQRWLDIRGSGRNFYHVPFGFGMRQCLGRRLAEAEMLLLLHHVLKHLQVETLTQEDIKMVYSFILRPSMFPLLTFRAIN

[3] = species on record: Homo sapiens; assay: Selectivity index, ratio of IC50 for human CYP11B1 to IC50 for human CYP11B2; how it was run: as §1
[4] = Fraction unbound in rat plasma at […] incubated for 4 hrs by equilibrium dialysis and LC/MS method; type: ADME, cell-free
[5] = Intrinsic clearance in rat liver microsomes at […] incubated for 10 mins before NADPH addition by LC/MS method; type: ADME; details: read-out: CLH
[6] = Oral bioavailability in Sprague-Dawley rat at 2 mg/kg by LC-MS/MS method; type: ADME, organism-based; details: in vivo
How it was run: (§2)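 In the rat pharmacokinetic study, AUC was normalized for dose (μM·h·kg/mg), plasma clearance was expressed in mL/min/kg, and oral bioavailability was calculated.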

[7] = tested on: Rattus norvegicus; assay: Dose normalized AUC in Sprague-Dawley rat at 2 mg/kg, po or 1 mg/kg, iv by LC-MS/MS method; type: ADME, organism-based; details: in vivo; how it was run: as §2
[8] = Plasma clearance in Sprague-Dawley rat at 2 mg/kg, po or 1 mg/kg, iv by LC-MS/MS method; type: ADME, organism-based; how it was run: as §2
[9] = tested on: V79; assay: Inhibition of rhesus monkey CYP11B2 expressed in V79 cells incubated for 1 hr before 11-deoxycorticosterone substrate addition by HTRF-based assay; type: cell-based; details: Macaca mulatta
[10] = molecular target: T3, Cytochrome P450 11B2, mitochondrial (Rattus norvegicus, UniProt P30099); assay: Inhibition of rat CYP11B2 expressed in V79 cells incubated for 1 hr before 11-deoxycorticosterone substrate addition by HTRF-based assay; type: cell-based; details: v79, 1 h
T3 sequence (P30099 whole entry): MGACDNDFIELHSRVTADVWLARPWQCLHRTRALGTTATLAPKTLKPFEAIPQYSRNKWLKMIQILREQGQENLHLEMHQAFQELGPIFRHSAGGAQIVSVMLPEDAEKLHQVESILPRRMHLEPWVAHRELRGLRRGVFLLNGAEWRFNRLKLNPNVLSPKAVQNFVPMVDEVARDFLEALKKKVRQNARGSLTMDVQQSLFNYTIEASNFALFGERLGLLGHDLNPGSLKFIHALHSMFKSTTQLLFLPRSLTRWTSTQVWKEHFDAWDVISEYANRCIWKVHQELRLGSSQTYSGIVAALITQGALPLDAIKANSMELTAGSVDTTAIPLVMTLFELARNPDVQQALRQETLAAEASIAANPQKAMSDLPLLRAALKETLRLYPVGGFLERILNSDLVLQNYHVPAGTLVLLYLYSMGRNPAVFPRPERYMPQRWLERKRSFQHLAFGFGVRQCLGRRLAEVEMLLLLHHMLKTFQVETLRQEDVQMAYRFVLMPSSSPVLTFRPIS

Compound: FC(F)(F)c1ccc2nc(-c3cccnc3)n(C3CC3)c2c1
- IC50 [1]: 254 nM
- IC50 [2]: 1830 nM
- Ratio IC50 [3]: 7

Compound: c1cncc(-c2nc3ccccc3n2C2CC2)c1
- IC50 [1]: 49 nM
- IC50 [2]: > 8330 nM
- Ratio IC50 [3]: > 170

Compound: Fc1cncc(-c2nc3cc(F)c(Cl)cc3n2C2CC2)c1
- IC50 [1]: 0.8 nM
- IC50 [2]: 251 nM
- Ratio IC50 [3]: 296

Compound: Fc1ccc2nc(-c3cccnc3)n(C3CCC3)c2c1
- IC50 [1]: > 5000 nM
- IC50 [2]: > 10000 nM

Compound: Fc1cc2nc(-c3cccnc3)n(C3CC3)c2cc1Cl
- IC50 [1]: 0.4 nM
- IC50 [2]: 334 nM
- Ratio IC50 [3]: 835

Compound: N#Cc1cc2c(cc1F)nc(-c1cncc(F)c1)n2C1CC1
- IC50 [1]: 1 nM
- IC50 [2]: 225 nM
- Ratio IC50 [3]: 225

Compound: Fc1cc2nc(-c3cnccc3C(F)(F)F)n(C3CC3)c2cc1F
- IC50 [1]: 8.1 nM
- IC50 [2]: 795 nM
- Ratio IC50 [3]: 98

Compound: Cn1c(-c2cccnc2)nc2ccc(F)cc21
- IC50 [1]: 12 nM
- IC50 [2]: 677 nM
- Ratio IC50 [3]: 56
- fraction unbound at 4 h [4]: 0.25
- CLint scaled [5]: 30 mL/min/kg
- bioavailability [6]: 37%
- AUC/dose [7]: 0.56 µM·kg·h/mg
- clearance [8]: 59 mL/min/kg

Compound: Cc1cncc(-c2nc3cc(F)c(F)cc3n2C2CC2)c1C
- IC50 [1]: 0.2 nM
- IC50 [2]: 17.7 nM
- Ratio IC50 [3]: 74

Compound: FC(F)(F)c1ccc2c(c1)nc(-c1cccnc1)n2C1CC1 [MSD-CYP11B2-Negative-control]
- IC50 [1]: > 10000 nM
- IC50 [2]: > 10000 nM

Compound: CC(C)n1c(-c2cccnc2)nc2ccc(F)cc21
- IC50 [1]: 138 nM
- IC50 [2]: 3920 nM
- Ratio IC50 [3]: 28

Compound: N#Cc1cc2c(cc1F)nc(-c1cccnc1)n2C1CC1
- IC50 [1]: 0.6 nM
- IC50 [2]: 117 nM
- Ratio IC50 [3]: 195

Compound: Fc1ccc2nc(-c3cccnc3)n(CC(F)(F)F)c2c1
- IC50 [1]: 561 nM
- IC50 [2]: > 8330 nM
- Ratio IC50 [3]: > 15

Compound: Cc1ccncc1-c1nc2cc(F)c(F)cc2n1C1CC1
- IC50 [1]: 10.2 nM
- IC50 [2]: 723 nM
- Ratio IC50 [3]: 71

Compound: Fc1cccc2nc(-c3cccnc3)n(C3CC3)c12
- IC50 [1]: 107 nM
- IC50 [2]: > 10000 nM
- Ratio IC50 [3]: > 93

Compound: Clc1ccc2nc(-c3cccnc3)n(C3CC3)c2c1
- IC50 [1]: 2.2 nM
- IC50 [2]: 477 nM
- Ratio IC50 [3]: 215

Compound: CS(=O)(=O)c1ccc2c(c1)nc(-c1cccnc1)n2C1CC1
- IC50 [1]: > 1000 nM
- IC50 [2]: > 10000 nM

Compound: Fc1cc2nc(-c3cccnc3)n(C3CC3)c2cc1F
- IC50 [1]: 2.1 nM
- IC50 [2]: 370 nM
- Ratio IC50 [3]: 176
- fraction unbound at 4 h [4]: 0.15
- CLint scaled [5]: < 20 mL/min/kg
- bioavailability [6]: 92%
- AUC/dose [7]: 1.32 µM·kg·h/mg
- clearance [8]: 43 mL/min/kg
- inhibition [9]: Active
- inhibition (INH) [10]: Not Active

Compound: CC1(n2c(-c3cccnc3)nc3ccc(F)cc32)CC1
- IC50 [1]: 16 nM
- IC50 [2]: 2860 nM
- Ratio IC50 [3]: 179
- fraction unbound at 4 h [4]: 0.19
- CLint scaled [5]: 82 mL/min/kg
- bioavailability [6]: 32%
- AUC/dose [7]: 0.2 µM·kg·h/mg
- clearance [8]: 131 mL/min/kg

Compound: N#Cc1ccc2c(c1)nc(-c1cccnc1)n2C1CC1
- IC50 [1]: 1770 nM
- IC50 [2]: > 10000 nM
- Ratio IC50 [3]: > 6

Compound: Fc1ccc2nc(-c3cccnc3)n(C3CC3)c2c1
- IC50 [1]: 4 nM
- IC50 [2]: 401 nM
- Ratio IC50 [3]: 100
- fraction unbound at 4 h [4]: 0.15
- CLint scaled [5]: 28 mL/min/kg
- bioavailability [6]: 77%
- AUC/dose [7]: 1.82 µM·kg·h/mg
- clearance [8]: 28 mL/min/kg

Compound: Fc1ccc2nc(-c3cccnc3)n(Cc3ccccc3)c2c1
- IC50 [1]: 607 nM
- IC50 [2]: > 8330 nM
- Ratio IC50 [3]: > 14

Compound: Fc1ccc2c(c1)nc(-c1cccnc1)n2C1CC1
- Ratio IC50 [3]: 142

Compound: COc1cncc(-c2nc3cc(F)c(F)cc3n2C2CC2)c1
- IC50 [1]: 0.4 nM
- IC50 [2]: 250 nM
- Ratio IC50 [3]: 606

Compound: CCn1c(-c2cccnc2)nc2ccc(F)cc21
- IC50 [1]: 35 nM
- IC50 [2]: 2100 nM
- Ratio IC50 [3]: 60

Compound: N#Cc1cncc(-c2nc3cc(F)c(F)cc3n2C2CC2)c1
- IC50 [1]: 22.3 nM
- IC50 [2]: 1550 nM
- Ratio IC50 [3]: 70

Compound: CC(C)(C)n1c(-c2cccnc2)nc2ccc(F)cc21
- IC50 [1]: > 5000 nM
- IC50 [2]: > 10000 nM

Compound: COc1ccc2nc(-c3cccnc3)n(C3CC3)c2c1
- IC50 [1]: 24 nM
- IC50 [2]: 1980 nM
- Ratio IC50 [3]: 83

Compound: N#Cc1ccc2nc(-c3cccnc3)n(C3CC3)c2c1
- IC50 [1]: 1.2 nM
- Ratio IC50 [3]: 309

Compound: Fc1cccc2c1nc(-c1cccnc1)n2C1CC1
- IC50 [1]: 219 nM
- IC50 [2]: > 8330 nM
- Ratio IC50 [3]: > 38

Compound: Fc1ccc2nc(-c3cccnc3)[nH]c2c1
- IC50 [1]: > 10000 nM
- IC50 [2]: 1990 nM
- Ratio IC50 [3]: < 1

Compound: COc1c(C)cncc1-c1nc2cc(F)c(F)cc2n1C1CC1
- IC50 [1]: 0.6 nM
- IC50 [2]: 435 nM
- Ratio IC50 [3]: 709

Compound: COc1ccc2c(c1)nc(-c1cccnc1)n2C1CC1
- IC50 [1]: > 1000 nM
- IC50 [2]: > 10000 nM
